From ChEMBL document CHEMBL1148340 (J Med Chem, 2004)

Columns and labels:
[1] = molecular target: T1, Human immunodeficiency virus type 1 reverse transcriptase (Human immunodeficiency virus 1, UniProt Q72547); test: Inhibitory concentration against wild type HIV-1 reverse transcriptase (RT) using poly rC.dG as the template or primer
Summary of the method: (§1)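 Recombinant HIV-1 RT (IIIB-derived) or Glu138Lys mutant. Buffer: 50 mM Tris-HCl pH 7.8, 5 mM DTT, 150 mM KCl, 5 mM MgCl₂, 500 μM EDTA, 0.06% Triton X-100, with BSA. Incubated 37 °C, 30 min, then TCA/pyrophosphate precipitation on ice.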

[2] = molecular target: T1, Human immunodeficiency virus type 1 reverse transcriptase; test: Inhibitory concentration against wild type HIV-1/138Lys reverse transcriptase (RT) using [3H]dGTP as a radioligand; summary of the method: as §1
CCRF-CEM [3] = test: Effective concentration required to inhibit HIV-1E138K induced cytopathicity in human CEM cell lines
[4] = Partition coefficient (logP); assay type: physicochemical; details: octanol/water
MT4 [5] = test: Effective concentration required to inhibit HIV-2 induced cytopathicity in human MT-4 cell lines; assay type: functional, cell-based
Summary of the method: (§2)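 MT-4 cells at 3 × 10⁵/mL were infected with HIV-1 or HIV-2 at ~100 CCID₅₀ per mL and mixed 1:1 with compound dilutions. After 5 days, HIV-induced cytopathicity was recorded by trypan blue dye exclusion. EC₅₀ is the concentration that reduced virus-induced loss of cell viability by 50%.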

MT4 [6] = test: Cytostatic concentration required to reduce MT-4 cell viability in mock-infected cell cultures; assay type: functional; details: Homo sapiens
Summary of the method: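 Mock-infected MT-4 cells at 3 × 10⁵/mL were exposed to compound dilutions. Viable cells were counted by trypan blue exclusion. CC₅₀ is the concentration that reduced the number of viable cells by 50%.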

CCRF-CEM [7] = test: Cytostatic concentration required to inhibit proliferation of CEM cells; assay type: functional; details: Homo sapiens
Summary of the method: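 CEM cells were cultured with serial compound dilutions alongside the antiviral assay. CC₅₀ is the concentration that inhibited cell proliferation by 50%.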

CCRF-CEM [8] = test: Effective concentration required to inhibit HIV-2 induced cytopathicity in human CEM cell lines; assay type: functional, cell-based
Summary of the method: (§3)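 CEM cells at 4 × 10⁵/mL were infected with HIV-1 or HIV-2 at ~100 CCID₅₀ per mL. The cells were mixed 1:1 with serial compound dilutions. Giant cell formation was scored microscopically after 4 days. EC₅₀ is the concentration that inhibited virus-induced cytopathicity by 50%.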

CCRF-CEM [9] = test: Effective concentration required to inhibit HIV-1 induced cytopathicity in human CEM cell lines; assay type: functional, cell-based; summary of the method: as §3
MT4 [10] = test: Effective concentration required to inhibit HIV-1 induced cytopathicity in human MT-4 cell lines; assay type: functional, cell-based; summary of the method: as §2
[11] = tested on: Human immunodeficiency virus 1; test: Anti-HIV activity against wild type HIV-1(LAI) strain in P4/R5 cells; details: Human immunodeficiency virus 1, P4/R5
[12] = tested on: Human immunodeficiency virus 1; test: Anti-HIV activity against PFA-resistant mutant HIV-1W88G strain in P4/R5 cells; assay type: functional, organism-based; details: Human immunodeficiency virus 1, P4/R5
Summary of the method: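 HeLa-derived P4/R5 reporter cells (stable Tat-activated β-galactosidase under HIV LTR), 5×10^4 cells/mL, infected with HIV-1 LAI or W88G at MOI 0.05 TCID₅₀/mL. Drug added in 2- or 3-fold dilutions, in triplicate. At 48 h, lysis buffer and luminescent substrate added and β-galactosidase read by luminometer. EC₅₀ given as mean ± SD of five independent experiments (three in one case).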

| SMILES | IC50 [1] [µM] | IC50 [2] [µM] | EC50 (CCRF-CEM [3]) [µM] | logP [4] | EC50 (MT4 [5]) [µM] | CC50 (MT4 [6]) [µM] | CC50 (CCRF-CEM [7]) [µM] | EC50 (CCRF-CEM [8]) [µM] | EC50 (CCRF-CEM [9]) [µM] | EC50 (MT4 [10]) [µM] | EC50 [11] [µM] | EC50 [12] [µM] |
| --- | --- | --- | --- | --- | --- | --- | --- | --- | --- | --- | --- | --- |
| Cc1cn([C@@H]2O[C@H](CO[Si](C)(C)C(C)(C)C)[C@@]3(OS(=O)(=O)C=C3N)[C@H]2O[Si](C)(C)C(C)(C)C)c(=O)n(C)c1=O | 3.1 | > 100 |  |  |  |  |  |  |  |  |  |  |
| CCOC(=O)P(=O)(O)OCCCn1c(=O)c(C)cn([C@@H]2O[C@H](CO[Si](C)(C)C(C)(C)C)[C@@]3(OS(=O)(=O)C=C3N)[C@H]2O[Si](C)(C)C(C)(C)C)c1=O | 6.3 | 293 | 25 | 4.01 | > 50 | 84.3 | 135 | > 50 | 2.13 | 4.23 |  |  |
| COC(=O)P(=O)(O)OCCCn1c(=O)c(C)cn([C@@H]2O[C@H](CO[Si](C)(C)C(C)(C)C)[C@@]3(OS(=O)(=O)C=C3N)[C@H]2O[Si](C)(C)C(C)(C)C)c1=O | 4.7 | 394 | > 50 | 4.01 | > 50 | 55.5 | 146 | > 50 | 4.5 | 20.1 |  |  |
| Cc1cn([C@@H]2O[C@H](CO[Si](C)(C)C(C)(C)C)[C@@]3(OS(=O)(=O)C=C3N)[C@H]2O[Si](C)(C)C(C)(C)C)c(=O)n(CCCOP(=O)(O)C(=O)O)c1=O | 3.7 | 437 | ≥ 50 | 0.63 | > 50 | 111 | 178 | > 50 | 0.47 | 0.82 | 0.3 | 0.16 |
| Cc1cn([C@@H]2O[C@H](CO[Si](C)(C)C(C)(C)C)[C@@]3(OS(=O)(=O)C=C3N)[C@H]2O[Si](C)(C)C(C)(C)C)c(=O)n(CCCOP(=O)(O)C(=O)OCc2ccccc2)c1=O | 3.8 | 312 | 20 | 5.02 | > 50 | 84 | 138 | > 50 | 3 | 1.26 |  |  |
| COC(=O)P(=O)(OC)OCCCn1c(=O)c(C)cn([C@@H]2O[C@H](CO[Si](C)(C)C(C)(C)C)[C@@]3(OS(=O)(=O)C=C3N)[C@H]2O[Si](C)(C)C(C)(C)C)c1=O (some centres not stated) | 11 | > 500 | > 10 | 7.12 | > 10 | 18.4 | 20.9 | > 50 | 0.08 | 0.282 |  |  |
| Cc1cn([C@@H]2O[C@H](CO[Si](C)(C)C(C)(C)C)[C@@]3(OS(=O)(=O)C=C3N)[C@H]2O[Si](C)(C)C(C)(C)C)c(=O)n(CCCO)c1=O | 8.1 | > 100 | > 2 | 2.26 | > 2 | 3.86 |  | > 10 |  |  | 0.043 | 0.027 |
| O=C(O)P(=O)(O)O [FOSCARNET] |  |  | 87 | -0.56 | 140 | 230 |  | 105 | 121 | 133 | 44 | > 300 |
